Source: the EternaBench riboswitch data

Test system: MS2 coat protein
Assay: apparent Kd, MS2 coat protein; higher = weaker binding; RNA-MaP array
Procedure, shortened: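 RNA designs were transcribed from sequenced DNA templates on an Illumina sequencing chip and then incubated at room temperature with fluorescently labeled MS2 coat protein at 1.5 nM to 3 μM, with or without input ligand, in Tris-HCl pH 7.5 buffer containing KCl, MgCl2, BSA, DTT, tRNA and Tween20. Incubation lasted 0.8–1.5 h at the lowest protein concentrations and 10–20 min at the highest. Apparent Kd is the median of binding-curve fits made for each cluster. Designs measured on fewer than 10 clusters were excluded.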

[1] = designed as: OFF switch for flavin mononucleotide, no ligand
[2] = ligand present: flavin mononucleotide, designed as: OFF switch for flavin mononucleotide
[3] = designed as: ON switch for flavin mononucleotide, no ligand
[4] = ligand present: flavin mononucleotide, designed as: ON switch for flavin mononucleotide
[5] = designed as: OFF switch for theophylline, no ligand
[6] = ligand present: theophylline, designed as: OFF switch for theophylline
[7] = designed as: OFF switch for tryptophan, no ligand
[8] = ligand present: tryptophan, designed as: OFF switch for tryptophan

Row | Sequence | apparent Kd [1] | apparent Kd [2] | apparent Kd [3] | apparent Kd [4] | also measured
1 | CAUGUCAAAGACAUGAGGAUCACCCAUGUAAUCCAAGACGCAAGAAGGGCGUGUUGAACUAACACGCAGGAUAUUGACCCUGUU | 0.0575 µM | 0.0734 µM |  |  | 
2 | AGGUUACGUGUGAGGAUAUUAAGAUAUUAAAUUUAUAAGAAGGCACAUGAGGAUCACCCAUGUAUGACUUCCCA | 0.00566 µM | 0.00677 µM |  |  | 
3 | AAGCCACAUGAGGAUCACCCAUGUGAGGAUAUUCAUCUAGAUCAACAAGACACGGAUAGAAGAAGGCACGGUGG | 0.014 µM | 0.0295 µM |  |  | 
4 | CCGCAUAUGUGCCCAAUAUAACAUGAGGAUCACCCAUGUGGUAGAAGGAAUGCUCACGGCUCUCAUUAGGAUAUACCAGACUAU |  |  | 0.0182 µM | 0.0175 µM | 
5 | CAAACCAACUAGUAAAACAACAUGAGGAUCACCCAUGUAAGAGAGGAUAUUGAAAUCGAAAGCAACAAGAAGGCUCACCAUGUA |  |  | 0.0195 µM | 0.0158 µM | 
6 | CAUGUACUAGGAUAUACAAUCACUCGUCAGGCAGCGUUAACACAUGAGGAUCACCCAUGUAGAAGGAGUUUAAA | 0.00874 µM | 0.0082 µM |  |  | 
7 | CUCAGUGUGUAGAAGGUUUGCAUAGAAACAUCAAAAGGAUAUACAUGGUGAAGCCUUGAAACAUGAGGAUCACCCAUGUCUACG |  |  | 0.632 µM | 0.392 µM | 
8 | GCCAUAAUCUGAGGAUAUAGAGAGAUAAGGAAGCACAUGAGGAUCACCCAUGUCCGUGGUAUAGGCAAGAAGGCAGCUGGAAUC |  |  | 0.0153 µM | 0.0157 µM | 
9 | CAAGCACCAACCGAUACCAGCUUAGUAGUAUGCUCAUUAAACAUGAGGAUCACCCAUGUGAGCCCUUGGCAGCGGAUUUCCCUGC |  |  |  |  | apparent Kd [5]: 0.0133 µM; apparent Kd [6]: 0.0207 µM
10 | UCUGUGAUCAACAUGAGGAUCACCCAUGUUACCACCUCUAGGCAGGAUAUGAGCGUACUAAGAAGUCAGAAGGGCCUUUUUACG |  |  | 0.0183 µM | 0.0101 µM | 
11 | GGCCAGGCAGCGGCCGCCACUUAGUGGGCCGAAUGUCCUUUGCUGAACAUGAGGAUCACCCAUGUAAGGACCGGGCUGUUCCGCA |  |  |  |  | apparent Kd [7]: 0.0305 µM; apparent Kd [8]: 0.0695 µM
12 | UCAAUUGAGGUCAAGGAUAUCUAGAAACAGACAUGAGGAUCACCCAUGUGCACAGCAUAAACGAGAGAGAAGGUGAGGCAUAUUGA |  |  | 0.0427 µM | 0.0265 µM | 
13 | AUUAGACAAGGAUAUACAAGUCGUAUCGGCGCUGGGUGUAUACAUGAGGAUCACCCAUGUAGAAGGUGUGCUAU | 0.101 µM | 0.19 µM |  |  | 
14 | AGACAUGAGGAUCACCCAUGUUGCUGUACAGGAGUUAAAGUCUAGGAUAUUGGGUCAGAAAGCGACAAGAAGGAGACACGCCAG |  |  | 0.0112 µM | 0.00847 µM | 
15 | UCCUUUAGACAUGAGGAUCACCCAUGUAGCCUCACUGUUCGUAGAAGGACACCGCUGUUCAAGCUGUAGGAUAUACGGAGGAUC | 0.468 µM | 0.319 µM |  |  | 
16 | CCAAUAUCUAUAGGAUAUCAAUGACCAAACUGAACAUGAGGAUCACCCAUGUAGUGAGUGACUUAUGAGAAGGAUAGACGUACC |  |  | 0.104 µM | 0.0229 µM | 
17 | GCUCCGCUAGCAGGAUAUGUAGGGGGAUUAUUGAUUGGGCGUAACAUGAGGAUCACCCAUGUUCCACAGAAGGGCUGGAGAAGA | 0.107 µM | 0.0683 µM |  |  | 
18 | CGAUGCGCAUUAUCCCACUGGUAUGAGUCUCGAGGACCGGUACGGCCGCCACUCGCUACCGUACAUGAGGAUCACCCAUGUAUUA |  |  |  |  | apparent Kd [7]: 0.028 µM; apparent Kd [8]: 0.0459 µM
19 | GACGAGAGACAGAAGGCUCGACUGUGGCUACGAGAUCUGAAAACAUGAGGAUCACCCAUGUUUCGAGAGGAUAUGUCGAAUUAU | 0.129 µM | 0.397 µM |  |  | 
20 | CGCGUCCCGGACGAUACCAGAUAUGAGCGACACAUGAGGAUCACCCAUGUCAAUCAUGAGAUCCCUUGGCAGCGUUUGCACAACU |  |  |  |  | apparent Kd (designed as: ON switch for theophylline, no ligand): 0.162 µM; apparent Kd (ligand present: theophylline, designed as: ON switch for theophylline): 0.209 µM
21 | CCCGUAAAGGCGGCCGCCACUGUAUGACAUGAGGAUCACCCAUGUAGGGAAAAUGCGAUGGUCGUCAGGACCGGGCCUCUGGCAU |  |  |  |  | apparent Kd [7]: 0.0231 µM; apparent Kd [8]: 0.0238 µM
22 | CAUGGGCUAAGACAUUAUUCGUAUUUUGAUACCAGAAAAUUGGCGUUCCCUUGGCAGCAAUAUACAUGAGGAUCACCCAUGUCCC |  |  |  |  | apparent Kd [5]: 0.0806 µM; apparent Kd [6]: 0.0939 µM
23 | UACAAAGAAUAGGAUAUCGAGAGGUAAUUUGGGCGAGAAGGAUUCACAUGAGGAUCACCCAUGUAGGCGGAUCU | 0.0307 µM | 0.0409 µM |  |  | 
24 | UCACGUCGCCGAGGAUAUGAUUACCGCUCUCCAUCAGAAGGCGGCGCGUGGUCCACAACAUGAGGAUCACCCAUGUCGAUUGAG |  |  | 0.0649 µM | 0.0107 µM | 
25 | GUGAAGUUAGUGAGCGUUAGUCAAGCCAAACGAGGACCGGUACGGCCGCCACUCGCGCAUCGACAUGAGGAUCACCCAUGUGCCG |  |  |  |  | apparent Kd [7]: 0.0146 µM; apparent Kd [8]: 0.0177 µM
26 | CGAGUCUAGGAGAAGGCAUACAUGAGGAUCACCCAUGUCAAAGGGCACGUAACGAUAAUCCACCAUGAGGAUAUCCUGUUUAGA | 0.0263 µM | 0.0217 µM |  |  | 
